The source made the active and inactive calls. No cut-off for these calls is given here. Bridge positions count the residues as written; N and C are the ends. Square brackets hold non-standard residues; d marks the D form. Side chains are listed from the residue outwards. Peptide text beside a SMILES is read from it. * marks the point of attachment. ξ: configuration not given here. FITC = O=C1OC2(c3ccc(O)cc3Oc3cc(O)ccc32)c2ccc(NC(=S)*)cc21; ξtBuAla = CC(C)(C)CC(N)C(=O)O; ξD = NC(CC(=O)O)C(=O)O; ξDap = NCC(N)C(=O)O; βAla = NCCC(=O)O
Tests used:
MCF7 = assay: Cytotoxicity against human MCF7 cells assessed as cell viability at 20 uM after 24 hrs by MTT assay; assay type: functional; conditions: MCF7, 24 h, read-out: Activity
[1] = molecular target: T1, Estrogen receptor (Homo sapiens) (UniProt P03372); assay: Binding affinity to recombinant human GFP-fused ERalpha LBD (301 to 553 residues) expressed in Escherichia coli BL21(DE3) after 40 mins in presence of 17beta-estradiol by fluorescence polarization assay; conditions: in the assay text read “ERalpha LBD” for “GFP-fused ERalpha LBD”
T1 sequence (whole entry): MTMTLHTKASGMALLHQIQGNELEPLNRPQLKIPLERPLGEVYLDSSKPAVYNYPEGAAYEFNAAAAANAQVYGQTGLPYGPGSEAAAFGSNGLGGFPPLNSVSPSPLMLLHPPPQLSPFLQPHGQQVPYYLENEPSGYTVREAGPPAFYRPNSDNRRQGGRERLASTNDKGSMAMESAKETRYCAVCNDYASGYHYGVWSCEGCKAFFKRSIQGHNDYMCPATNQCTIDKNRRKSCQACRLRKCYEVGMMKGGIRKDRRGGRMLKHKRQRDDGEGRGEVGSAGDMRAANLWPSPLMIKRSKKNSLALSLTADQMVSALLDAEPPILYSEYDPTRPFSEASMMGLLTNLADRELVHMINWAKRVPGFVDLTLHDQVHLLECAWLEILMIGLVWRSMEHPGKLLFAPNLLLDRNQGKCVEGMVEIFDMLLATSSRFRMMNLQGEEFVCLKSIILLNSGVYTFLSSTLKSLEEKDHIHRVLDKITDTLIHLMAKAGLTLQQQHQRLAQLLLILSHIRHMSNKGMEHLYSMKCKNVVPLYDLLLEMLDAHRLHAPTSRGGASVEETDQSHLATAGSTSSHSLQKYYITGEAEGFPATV

[2] = Drug uptake in human U2OS cells assessed per million cells at 5 uM after 3 hrs by FACS analysis; assay type: ADME, cell-based
In short: (§1)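 Adherent cells seeded overnight, then exposed to 5 μM FITC-labelled peptide or DMSO in FBS-free medium, 3 h, 37 °C. After PBS washes (three), about 10000 cells per sample analysed by flow cytometry; mean cellular fluorescence intensity calculated. More than two independent experiments, SEM.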

[3] = Drug uptake in human MCF7 cells assessed per million cells at 5 uM after 3 hrs by FACS analysis; assay type: ADME, cell-based; conditions: mcf7, 3 h; in short: as §1
[4] = molecular target: T1, Estrogen receptor (Homo sapiens); assay: Inhibition of ERalpha in human MCF7 cells assessed as downregulation of 17beta-estradiol-mediated pS2 mRNA expression at 5 uM preincubated for 4 hrs followed by 17beta-estradiol addition measured after 16 hrs by quantitative RT-PCR analysis; assay type: cell-based
In short: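 MCF-7 cells hormone-depleted 72 h in phenol red-free DMEM with 5% charcoal-treated serum, given peptides or DMSO for 4 h, then 100 nM 17β-estradiol or DMSO for 16 h. pS2 mRNA measured by quantitative RT-PCR, normalized to β-actin. Three independent experiments, mean ± SEM.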

[5] = molecular target: T1, Estrogen receptor (Homo sapiens); assay: Inhibition of recombinant human GFP-fused ERalpha LBD (301 to 553 residues) expressed in human […] cells assessed as downregulation of 17beta-estradiol-induced transcription at 5 uM preincubated for 4 hrs followed by E2 addition measured after 20 hrs by dual luciferase reporter gene assay; assay type: cell-based
In short: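 U2OS cells in phenol red-free DMEM with 10% charcoal-stripped FBS, transfected 4 h with pEGFP-C1-ERα, 3XERE firefly luciferase reporter and pRL-TK Renilla plasmids. Peptides for 4 h, then 10 nM E2 or DMSO for 20 h. Lysates read by dual-luciferase; firefly normalized to Renilla, then to DMSO-treated control. SEM from more than two independent experiments.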

[6] = molecular target: T1, Estrogen receptor (Homo sapiens); assay: Binding affinity to recombinant human GFP-fused ERalpha LBD (301 to 553 residues) expressed in Escherichia coli BL21(DE3) in presence of ERalpha inhibitor 4-hydroxytamoxifen by ITC
In short: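 ITC at 25 °C. 50 μM peptide injected in 2 μL steps into 5 μM ERα LBD in 50 mM Tris pH 8.0, 150 mM NaCl, 1 mM TCEP containing 0.1 mM 4-hydroxytamoxifen instead of estradiol. Isotherm fitted.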

[7] = molecular target: T1, Estrogen receptor (Homo sapiens); assay: Binding affinity to recombinant human GFP-fused ERalpha LBD (301 to 553 residues) expressed in Escherichia coli BL21(DE3) in presence of 17beta-estradiol by ITC
In short: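 ITC at 25 °C. 2 μL injections of 50 μM peptide into 5 μM ERα LBD in 50 mM Tris pH 8.0, 150 mM NaCl, 1 mM TCEP, 0.1 mM 17β-estradiol. Binding isotherm fitted for affinity.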

Row | Activity [1] | Compound | viability at 20 µM (MCF7) | further results
1 |  | CC[C@H](C)[C@@H]1NC(=O)C[C@H](NC(=O)[C@H](CCCNC(=N)N)NC(=O)CCNC(=O)[C@H](Cc2c[nH]c3ccccc23)NC(C)=O)C(=O)NCC(C(=O)N[C@@H](CCCNC(=N)N)C(=O)NC(CC(C)(C)C)C(=O)N[C@@H](CC(C)C)C(=O)N[C@@H](CCC(N)=O)C(N)=O)NC(=O)[C@H](CC(C)C)NC1=O (some centres not stated) | 53.9% | 
2 | Active | CC[C@H](C)[C@@H]1NC(=O)C[C@H](NC(=O)[C@H](CCCNC(=N)N)NC(=O)CCNC(=S)Nc2ccc3c(c2)C(=O)OC32c3ccc(O)cc3Oc3cc(O)ccc32)C(=O)NCC(C(=O)N[C@@H](CCCNC(=N)N)C(=O)N[C@@H](CC(C)C)C(=O)NC(CC(C)(C)C)C(=O)N[C@@H](CCC(N)=O)C(N)=O)NC(=O)[C@H](CC(C)C)NC1=O (some centres not stated) |  | 
3 | inactive | CC[C@H](C)[C@@H]1NC(=O)C(NC(=O)[C@H](CCCNC(=N)N)NC(=O)CCNC(=S)Nc2ccc3c(c2)C(=O)OC32c3ccc(O)cc3Oc3cc(O)ccc32)CNC(=O)C(CC(=O)N[C@@H](CCC(N)=O)C(=O)NC(CC(C)(C)C)C(=O)N[C@@H](CCCNC(=N)N)C(=O)NC(CC(C)(C)C)C(N)=O)NC(=O)C(CC(C)(C)C)NC1=O (stereo partly drawn) ({FITC-βAla}-R[ξDap]I[ξtBuAla][ξD]([Gln-ξtBuAla-Arg-ξtBuAla-NH2]); lactam 2-C) |  | Drug uptake [2]: Active; Drug uptake [3]: Active
4 |  | CC[C@H](C)[C@@H]1NC(=O)C[C@H](NC(=O)[C@H](CCCNC(=N)N)NC(=O)CCNC(=O)[C@H](Cc2c[nH]c3ccccc23)NC(C)=O)C(=O)NCC(C(=O)N[C@@H](CCCNC(=N)N)C(=O)N[C@@H](CC(C)C)C(=O)N[C@@H](CC(C)C)C(=O)N[C@@H](CCC(N)=O)C(N)=O)NC(=O)[C@H](CC(C)C)NC1=O (some centres not stated) | 64.5% | 
5 |  | CC[C@H](C)[C@@H]1NC(=O)C[C@H](NC(=O)[C@H](CCCNC(=N)N)NC(=O)CCNC(=O)[C@H](Cc2c[nH]c3ccccc23)NC(C)=O)C(=O)NCC(C(=O)N[C@@H](CCCNC(=N)N)C(=O)N[C@@H](CC(C)C)C(=O)NC(CC(C)(C)C)C(=O)N[C@@H](CCC(N)=O)C(N)=O)NC(=O)[C@H](CC(C)C)NC1=O (some centres not stated) | 43.1% | 
6 |  | CC[C@H](C)[C@@H]1NC(=O)C[C@H](NC(=O)[C@H](CCCNC(=N)N)NC(=O)CCNC(=O)[C@H](Cc2c[nH]c3ccccc23)NC(C)=O)C(=O)NCC(C(=O)N[C@@H](CCCNC(=N)N)C(=O)N[C@@H](CC(C)C)C(=O)N[C@@H](CC(C)C)C(=O)N[C@@H](CCC(N)=O)C(N)=O)NC(=O)C(CC(C)(C)C)NC1=O (some centres not stated) | 53.9% | 
7 |  | CC[C@H](C)[C@@H]1NC(=O)C(NC(=O)[C@H](CCCNC(=N)N)NC(=O)CCNC(=O)[C@H](Cc2c[nH]c3ccccc23)NC(C)=O)CNC(=O)C(CC(=O)N[C@@H](CCC(N)=O)C(=O)NC(CC(C)(C)C)C(=O)N[C@@H](CCCNC(=N)N)C(=O)NC(CC(C)(C)C)C(N)=O)NC(=O)C(CC(C)(C)C)NC1=O (stereo partly drawn) (Ac-W[βAla]R[ξDap]I[ξtBuAla][ξD]([Gln-ξtBuAla-Arg-ξtBuAla-NH2]); lactam 4-C) | 79.2% | inhibition [4]: inactive; inhibition [5]: inactive
8 | Active | CC[C@H](C)[C@@H]1NC(=O)C[C@H](NC(=O)[C@H](CCCNC(=N)N)NC(=O)CCNC(=S)Nc2ccc3c(c2)C(=O)OC32c3ccc(O)cc3Oc3cc(O)ccc32)C(=O)NCC(C(=O)N[C@@H](CCCNC(=N)N)C(=O)N[C@@H](CC(C)C)C(=O)N[C@@H](CC(C)C)C(=O)N[C@@H](CCC(N)=O)C(N)=O)NC(=O)C(CC(C)(C)C)NC1=O (some centres not stated) |  | 
9 | Active | CC[C@H](C)[C@@H]1NC(=O)C[C@H](NC(=O)[C@H](CCCNC(=N)N)NC(=O)CCNC(=S)Nc2ccc3c(c2)C(=O)OC32c3ccc(O)cc3Oc3cc(O)ccc32)C(=O)NCC(C(=O)N[C@@H](CCCNC(=N)N)C(=O)NC(CC(C)(C)C)C(=O)N[C@@H](CC(C)C)C(=O)N[C@@H](CCC(N)=O)C(N)=O)NC(=O)[C@H](CC(C)C)NC1=O (some centres not stated) |  | Drug uptake [2]: Active; Activity [6]: inactive; Activity [7]: Active; Drug uptake [3]: Active

Reference: ChEMBL document CHEMBL4017549, “Structural Basis of Inhibition of ERα-Coactivator Interaction by High-Affinity N-Terminus Isoaspartic Acid Tethered Helical Peptides” (J Med Chem, 2017)
